Experimental data pooled from the literature.
Lines come from different studies, so protocols differ.
Target: Cyclin-dependent kinase 7 (CDK7, Homo sapiens, UniProt P50613)

SMILES	test	setting	remaining binding
O=C(O)c1cc(-c2ccc(C3CCNCC3)cc2)c2ccc(-c3ccc(C(F)(F)F)cc3)cc2c1	cell-free assay, competition with immobilised ligand	1 µM	82%
C=CC(=O)N1CCC(C(=O)NCC(=O)N2CCN(c3nc(-c4cnc(N)nc4C(F)F)nc(N4CCOCC4)n3)CC2)CC1	binding, competition with immobilised ligand	1 µM	94%
O=C(NCCCN1CCOCC1)c1ccc(Nc2ncc(Cl)c(-c3ccc(Cl)s3)n2)cc1	binding, competition with immobilised ligand	1 µM	2.5%
CNC(=O)[C@@H]1CC[C@@H](n2c(-c3ccc4cnccc4c3)nc3ccc(C(=O)NCc4cccc(C(N)=O)c4)cc32)C1	binding, competition with immobilised ligand	1 µM	100%
COc1ncc2cc3ccccc3nc2c1C#N	cell-free assay, competition with immobilised ligand	5 µM	100%
N#Cc1ccccc1CSc1nnc2c(n1)[nH]c1ccccc12	binding, competition with immobilised ligand	10 µM	94%
O=C(O)[C@@H]1[C@@H](Cn2nnc3ccccc3c2=O)CC[C@H]1C(=O)c1ccc(OCCC2CCOCC2)cc1	cell-free assay, competition with immobilised ligand	1 µM	86%
CC1CCCN1c1nccc(-c2cnn3ncccc23)n1 (centres unmarked)	binding	1 µM	100%
Cn1nc(C(F)(F)F)cc1-c1cnc(N2CCc3cc(S(=O)(=O)Nc4c(F)cc(Cl)cc4F)cc(N4CCCC4=O)c32)nc1	cell-free assay, competition with immobilised ligand	1 µM	75%
O=C(NCCCN1CCOCC1)c1ccc(Nc2nccc(-c3cc4ccccc4s3)n2)cc1	binding, competition with immobilised ligand	1 µM	40%
Cc1cnn2ncc(-c3ccnc(N(C)C)n3)c2c1	binding	1 µM	61%
COc1cnc(Nc2cccc(S(N)(=O)=O)c2)nc1N1CCN(c2ccccc2)CC1	binding, competition with immobilised ligand	1 µM	84%
O=C(NCC1CCOCC1)c1n[nH]cc1NC(=O)c1c(F)cccc1F	binding, competition with immobilised ligand	1 µM	31%
CC(C)(C)c1ccc(-c2nc(CBr)nn2-c2cccc(O)c2)cc1	cell-free assay, competition with immobilised ligand	10 µM	89%
C[C@@H]1CN(c2ccc3ncc(-c4ccc5[nH]nc(C6CC6)c5c4)n3n2)C[C@H](C)O1	binding, competition with immobilised ligand	0.5 µM	23%
O=S(=O)(NC1CCC(c2cc(F)ccc2F)(S(=O)(=O)c2ccc(Cl)cc2)CC1)C(F)(F)F (centres unmarked)	cell-free assay, competition with immobilised ligand	1 µM	100%
C[C@@H]1CCN(c2nccc(-c3cnn4ncccc34)n2)C1	binding	1 µM	35%
O=C(NCCCC1CCCCC1)c1ccc(CNC(=O)c2cnn(-c3ccccc3)c2C(F)(F)F)cc1	cell-free assay, competition with immobilised ligand	0.1 µM	100%
N[C@H]1CCN(c2nccc(-c3cnn4ncccc34)n2)C1	binding	1 µM	59%
Cc1c(C(=O)O)cc(-c2ccc(C3CCNCC3)cc2)c2ccc(-c3ccc(C(F)(F)F)cc3)cc12	binding, competition with immobilised ligand	1 µM	97%
CN(CCCC(F)(F)F)c1nccc(-c2cnn3ncccc23)n1	binding	1 µM	87%
CN(C)c1ncnc(-c2ccc3nc(Nc4cc(CN5CCN(C(=O)CC(F)(F)F)CC5)ccn4)[nH]c3c2)c1Cl	cell-free assay, competition with immobilised ligand	1 µM	80%
O=C(c1ccc(Nc2ncc(Cl)c(-c3ccc(Cl)s3)n2)cc1)N1CCC(N2CCCC2)CC1	binding, competition with immobilised ligand	1 µM	0.55%
